Published values of several laboratories.
Each line is one published result; the experiments were not run side by side.
Observed: cell growth or viability

`O=C(Nc1ccc(Cl)cc1)Nc1ccc(-c2cn(Cc3cccc(Cl)c3)nn2)cc1` gave a viability of 86.7% (Huh-7; CCK-8; 50 µM; 48 h).
The viability of `O=C(Nc1ccc(Cl)cc1)Nc1cccc(-c2cn(Cc3cccc(Br)c3)nn2)c1` is reported as 14.5% (Huh-7; CCK-8; 50 µM; 72 h).
`C=C(NC(=O)C(=C)NC(=O)c1csc(C2=N[C@@H]3c4csc(n4)[C@H]4NC(=O)c5csc(n5)[C@H]([C@](C)(O)[C@@H](C)O)NC(=O)[C@H]5CSC(=N5)/C(=C/C)NC(=O)[C@H]([C@@H](C)O)NC(=O)c5csc(n5)[C@]3(CC2)NC(=O)[C@H](C)NC(=O)C(=C)NC(=O)[C@H](C)NC(=O)[C@H]([C@@H](C)CC)N[C@@H]2C=Cc3c([C@H](C)O)cc(nc3[C@H]2O)C(=O)O[C@@H]4C)n1)C(N)=O` has an EC50 of 1.5 µM (NCI-H2009).
`O=[N+]([O-])c1cc(Br)c(O)c(C=NNc2ccc(Cl)cc2)c1` gave an IC50 of 17.2 µM (HEK-293T; MTT; 24 h).
`O=C(Nc1ccc(Cl)cc1)Nc1ccc(-c2cn(Cc3ccc(Cl)cc3)nn2)cc1` has a viability of 72.8% (Huh-7; CCK-8; 50 µM; 72 h).
With `COc1ccc(NC(=O)Nc2ccc(-c3cn(Cc4ccc(C)cc4)nn3)cc2)cc1` the viability was 77.3% (Huh-7; CCK-8; 50 µM; 48 h).
`COc1cc(NC(=O)c2cnn(-c3ccc([N+](=O)[O-])cc3)c2C(F)(F)F)cc(OC)c1OC` has an inhibition of 11% (LX-2; MTS; 50 µM; 72 h).
`COc1ccc(NC(=O)Nc2cccc(-c3cn(Cc4ccc(Br)cc4)nn3)c2)cc1` has a viability of 10.7% (Huh-7; CCK-8; 50 µM; 72 h).
With `O=C(Nc1ccc(-c2ccccc2)cc1)c1cnn(-c2ccc([N+](=O)[O-])cc2)c1C(F)(F)F` the inhibition was 12.4% (LX-2; MTS; 50 µM; 72 h).
With `COc1ccc(NC(=O)NCc2cn(Cc3ccccc3C)nn2)cc1` the viability was 84.2% (Huh-7; CCK-8; 50 µM; 48 h).
With `O=C(NCc1cn(Cc2cccc(Cl)c2)nn1)Nc1ccc(Cl)cc1` the viability was 86.1% (Huh-7; CCK-8; 50 µM; 48 h).
For `O=[N+]([O-])c1ccc(O)c(C=NNc2ccc(Br)cc2)c1`, the IC50 was 16.2 µM (HEK-293T; MTT; 24 h).
